Experimental data taken from ChEMBL document CHEMBL1144727, “Fragment based design of new H4 receptor-ligands with anti-inflammatory properties in vivo” (J Med Chem, 2008).
pKi: −log10 of the molar value. The source made the active and inactive calls. The calls are words filed in the database; no cut-off is given here.

Columns and labels:
[1] = target: Histamine H3 receptor (Homo sapiens) (UniProt Q9Y5N1); experiment: Displacement of [3H]Nalpha-methyl-histamine from human histamine H3 receptor expressed in […] cells at 10 uM; assay type: cell-based; details: SK-N-MC
Procedure, shortened: (§1)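 Single-point radioligand displacement at the human receptor, performed externally, with ligand at 10 μM. Reported as % inhibition of radioligand binding, measured in duplicate.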

[2] = target: Histamine H2 receptor (Homo sapiens) (UniProt P25021); experiment: Displacement of [3H]aminopotentidine from human histamine H2 receptor expressed in COS7 cells at 10 uM; assay type: cell-based; details: COS-7; procedure, shortened: as §1
Histamine H1 receptor [3] = target: T1, Histamine H1 receptor (Homo sapiens, UniProt P35367); experiment: Displacement of [3H]mepyramine from human histamine H1 receptor expressed in NIH3T3 cells at 10 uM; assay type: cell-based; procedure, shortened: as §1
Rattus norvegicus [4] = experiment: Antiinflammatory activity in Wistar rat assessed as inhibition of carrageenan-induced paw edema at 30 mg/kg, sc after 2 hr; assay type: functional, organism-based; parameters: dose 30 mg/kg
Procedure, shortened: (§2)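 Male Wistar rats (180–200 g), fasted; paw inflammation induced by subplantar injection of 0.1 mL 1% carrageenan in carboxymethylcellulose into left hind paw. Compound or vehicle (DMSO solution, freshly prepared) given s.c. at 0.1 mL per 100 g immediately before carrageenan. Paw volume by plethysmometer before injection and at 2, 4, 6 h; edema as % increase over preinjection value (=100). n = 6 per group.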

Histamine H4 receptor = Histamine H4 receptor (Homo sapiens, UniProt Q9H3N8); experiment: Displacement of [3H]histamine from human histamine H4 receptor expressed in HEK293T cells; assay type: cell-based, HEK-293T
Histamine H1 receptor [5] = target: T1, Histamine H1 receptor; experiment: Displacement of [3H]mepyramine from human histamine H1 receptor expressed in NIH3T3 cells; assay type: cell-based
Rattus norvegicus [6] = experiment: Antiinflammatory activity in Wistar rat assessed as inhibition of carrageenan-induced paw edema at 10 mg/kg, sc after 6 hrs; assay type: functional, organism-based; parameters: dose 10 mg/kg; procedure, shortened: as §2
Rattus norvegicus [7] = experiment: Antiinflammatory activity in Wistar rat assessed as inhibition of carrageenan-induced paw edema at 10 mg/kg, sc after 2 hrs; assay type: functional, organism-based; parameters: dose 10 mg/kg; procedure, shortened: as §2

Chain of Histamine H4 receptor (Q9H3N8 whole entry): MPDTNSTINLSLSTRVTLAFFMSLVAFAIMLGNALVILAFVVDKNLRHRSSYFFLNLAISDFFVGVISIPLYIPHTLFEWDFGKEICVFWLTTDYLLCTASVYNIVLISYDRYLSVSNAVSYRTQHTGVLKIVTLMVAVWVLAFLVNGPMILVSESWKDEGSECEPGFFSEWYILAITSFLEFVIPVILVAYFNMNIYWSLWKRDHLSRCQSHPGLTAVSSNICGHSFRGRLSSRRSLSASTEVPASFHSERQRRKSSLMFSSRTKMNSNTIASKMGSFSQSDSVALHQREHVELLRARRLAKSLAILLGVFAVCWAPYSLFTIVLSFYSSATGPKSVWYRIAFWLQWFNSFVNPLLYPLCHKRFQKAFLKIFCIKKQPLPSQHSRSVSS
T1 sequence (P35367 whole entry): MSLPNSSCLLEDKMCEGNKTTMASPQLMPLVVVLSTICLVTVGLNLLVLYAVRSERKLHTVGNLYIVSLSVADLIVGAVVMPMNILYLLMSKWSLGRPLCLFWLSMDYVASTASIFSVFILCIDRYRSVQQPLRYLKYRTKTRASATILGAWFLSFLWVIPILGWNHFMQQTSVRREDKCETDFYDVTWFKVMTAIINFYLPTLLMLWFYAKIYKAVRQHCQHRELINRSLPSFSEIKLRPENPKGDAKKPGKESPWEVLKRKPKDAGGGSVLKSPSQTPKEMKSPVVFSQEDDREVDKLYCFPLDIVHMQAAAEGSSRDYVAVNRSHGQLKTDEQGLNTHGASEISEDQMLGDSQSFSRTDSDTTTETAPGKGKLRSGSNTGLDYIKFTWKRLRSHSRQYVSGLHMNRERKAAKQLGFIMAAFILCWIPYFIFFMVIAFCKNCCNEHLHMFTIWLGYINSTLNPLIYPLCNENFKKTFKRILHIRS
Chain of Histamine H3 receptor (Homo sapiens) (Q9Y5N1 whole entry): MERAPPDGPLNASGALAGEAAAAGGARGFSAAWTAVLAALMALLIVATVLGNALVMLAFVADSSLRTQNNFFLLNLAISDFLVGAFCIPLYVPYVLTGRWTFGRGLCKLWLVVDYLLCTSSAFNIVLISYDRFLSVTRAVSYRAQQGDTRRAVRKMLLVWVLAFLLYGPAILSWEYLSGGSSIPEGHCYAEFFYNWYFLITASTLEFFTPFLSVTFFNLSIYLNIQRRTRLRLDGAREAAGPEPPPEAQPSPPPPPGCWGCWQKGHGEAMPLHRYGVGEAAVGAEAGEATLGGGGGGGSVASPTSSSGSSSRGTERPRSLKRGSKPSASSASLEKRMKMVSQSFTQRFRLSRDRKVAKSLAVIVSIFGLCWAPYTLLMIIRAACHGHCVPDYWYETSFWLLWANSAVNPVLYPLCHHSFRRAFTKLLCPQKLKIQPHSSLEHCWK
Chain of Histamine H2 receptor (Homo sapiens) (P25021 whole entry): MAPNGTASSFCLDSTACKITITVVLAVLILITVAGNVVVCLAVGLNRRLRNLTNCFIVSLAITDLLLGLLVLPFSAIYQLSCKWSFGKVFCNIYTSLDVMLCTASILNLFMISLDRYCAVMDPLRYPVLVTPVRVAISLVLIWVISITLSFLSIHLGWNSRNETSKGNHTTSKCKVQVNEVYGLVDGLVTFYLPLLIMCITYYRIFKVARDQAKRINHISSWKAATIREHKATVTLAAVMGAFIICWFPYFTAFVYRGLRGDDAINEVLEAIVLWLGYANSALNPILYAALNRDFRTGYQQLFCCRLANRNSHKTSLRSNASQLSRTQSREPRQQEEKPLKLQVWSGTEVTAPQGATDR

With `CN1CCN(c2nc3ccccc3nc2Cc2ccccc2)CC1` the inhibition [1] was 26%, the inhibition [2] was 62% and the inhibition (Histamine H1 receptor [3]) was 86%. The Activity (Rattus norvegicus [4]) was “Active”, the pKi (Histamine H4 receptor) was 7.40 and the pKi (Histamine H1 receptor [5]) was 6.13.

In the case of `CN1CCN(c2nc3ccccc3nc2Oc2ccc(F)cc2)CC1`, the pKi (Histamine H4 receptor) was 5.80.

`COc1nc2cc(Cl)c(Cl)cc2nc1N1CCN(C)CC1` gave a pKi (Histamine H4 receptor) of 7.24.

Compound `COc1nc2ccccc2nc1N1CCN(C)CC1` has a pKi (Histamine H4 receptor) of 6.47.

Work on `Cc1nc2cc(Cl)c(Cl)cc2nc1N1CCN(C)CC1` yielded a pKi (Histamine H4 receptor) of 7.20.

With `CN1CCN(c2nc3ccccc3nc2OC2CCCCC2)CC1` the pKi (Histamine H4 receptor) was 4.88.

`CC(C)COc1nc2ccccc2nc1N1CCN(C)CC1` was tested, and the pKi (Histamine H4 receptor) was 5.24.

With `CN1CCN(c2nc3ccccc3nc2Oc2cccnc2)CC1` the pKi (Histamine H4 receptor) was 5.89.

For `CN1CCN(c2nc3cc(Cl)c(Cl)cc3[nH]c2=O)CC1`, the inhibition [1] was 64%, the inhibition [2] was 42% and the Activity (Rattus norvegicus [6]) was “Active”. For the same compound, the Activity (Rattus norvegicus [7]) was “Active”, the inhibition (Histamine H1 receptor [3]) was 7% and the pKi (Histamine H4 receptor) was 8.25.

Compound `CN1CCN(c2cnc3ccccc3n2)CC1` has a pKi (Histamine H4 receptor) of 6.05.

Compound `CN1CCN(c2nc3ccccc3nc2Cl)CC1` has a pKi (Histamine H4 receptor) of 6.64.

Compound `CN1CCN(c2nc3cc(Cl)ccc3[nH]c2=O)CC1` has a pKi (Histamine H4 receptor) of 7.93.

Work on `COc1ccc(Oc2nc3ccccc3nc2N2CCN(C)CC2)cc1` yielded a pKi (Histamine H4 receptor) of 5.63.

Compound `CN1CCN(c2nccc3ccccc23)CC1` has a pKi (Histamine H4 receptor) of 4.69.

Compound `COc1nc2cc(Cl)ccc2nc1N1CCN(C)CC1` has a pKi (Histamine H4 receptor) of 7.58.

With `CN1CCN(c2nc3ccccc3nc2OCc2ccncc2)CC1` the pKi (Histamine H4 receptor) was 5.36.

Work on `CN1CCN(c2nc3ccccc3nc2OCc2ccccn2)CC1` yielded a pKi (Histamine H4 receptor) of 6.33.

Compound `CN1CCN(c2ccc3cc(Cl)ccc3n2)CC1` has a pKi (Histamine H4 receptor) of 6.23.

With `CN1CCN(c2nc3ccccc3nc2Oc2ccc(Cl)cc2)CC1` the pKi (Histamine H4 receptor) was 5.63.

With `CN1CCN(c2nc3ccccc3nc2C(F)(F)F)CC1` the pKi (Histamine H4 receptor) was 5.60.

Compound `Cc1ccc(Oc2nc3ccccc3nc2N2CCN(C)CC2)cc1` has a pKi (Histamine H4 receptor) of 5.66.

With `CN1CCN(c2nc3ccccc3[nH]c2=O)CC1` the pKi (Histamine H4 receptor) was 7.21.

Compound `CN1CCN(c2nc3ccccc3nc2OCc2cccnc2)CC1` has a pKi (Histamine H4 receptor) of 5.53.

`CN1CCN(c2nc3ccccc3nc2NCc2ccccc2)CC1` showed a pKi (Histamine H4 receptor) of 5.13.

`COc1ccc(COc2nc3ccccc3nc2N2CCN(C)CC2)cc1` gave a pKi (Histamine H4 receptor) of 6.15.

`CN1CCN(c2nc3ccccc3nc2OCc2cccc(Cl)c2)CC1` showed a pKi (Histamine H4 receptor) of 6.57.

`CN1CCN(c2nc3ccccc3nc2OCc2ccccc2)CC1` was tested, and the pKi (Histamine H4 receptor) was 6.53.

For `CN1CCN(c2nc3cc(Cl)c(Cl)cc3nc2Oc2ccccc2)CC1`, the pKi (Histamine H4 receptor) was 5.93.

Compound `CN1CCN(c2nc3ccccc3nc2Oc2ccc(Cl)c(Cl)c2)CC1` has a pKi (Histamine H4 receptor) of 5.77.

In the case of `CCOc1nc2ccccc2nc1N1CCN(C)CC1`, the pKi (Histamine H4 receptor) was 6.64.

In the case of `CN(C)CCCOc1nc2ccccc2nc1N1CCN(C)CC1`, the pKi (Histamine H4 receptor) was 5.40.

For `Cc1nc2ccccc2nc1N1CCN(C)CC1`, the pKi (Histamine H4 receptor) was 6.70.

In the case of `CN1CCN(c2nc3ccccc3nc2OCCCCc2ccccc2)CC1`, the pKi (Histamine H4 receptor) was 5.53.

With `CN1CCN(c2nc3cc(Cl)c(Cl)cc3nc2CCc2ccccc2)CC1` the pKi (Histamine H4 receptor) was 5.40.

`CN1CCN(c2ccc3ccccc3n2)CC1` gave a pKi (Histamine H4 receptor) of 5.16.

Compound `CN1CCN(c2nc3ccccc3nc2Sc2ccccc2)CC1` has a pKi (Histamine H4 receptor) of 6.44.

Work on `Cc1cccc(Oc2nc3ccccc3nc2N2CCN(C)CC2)c1` yielded a pKi (Histamine H4 receptor) of 6.24.

For `CCN1CCN(c2nc3ccccc3nc2Cc2ccccc2)CC1`, the pKi (Histamine H4 receptor) was 5.57.

Work on `CN1CCN(c2nc3ccccc3nc2OCc2ccc(Cl)cc2)CC1` yielded a pKi (Histamine H4 receptor) of 5.64.

In the case of `CN1CCCN(c2nc3cc(Cl)ccc3[nH]c2=O)CC1`, the pKi (Histamine H4 receptor) was 6.01.

`CN1CCN(c2nc3ccccc3nc2OCCc2ccccc2)CC1` was tested, and the pKi (Histamine H4 receptor) was 6.32.

`CN1CCN(c2cnc3cc(Cl)ccc3n2)CC1` showed a pKi (Histamine H4 receptor) of 7.04.

Compound `Cc1ccc(COc2nc3ccccc3nc2N2CCN(C)CC2)cc1` has a pKi (Histamine H4 receptor) of 5.86.

`CN1CCN(c2nc3ccccc3nc2-c2ccccc2)CC1` showed a pKi (Histamine H4 receptor) of 4.99.

For `CN1CCN(c2nc3ccccc3nc2Oc2ccccc2)CC1`, the pKi (Histamine H4 receptor) was 6.49.

`CN1CCN(c2nc3ccccc3nc2Oc2cccc(N(C)C)c2)CC1` showed a pKi (Histamine H4 receptor) of 5.81.
